Source: PMC3477254 (ACS chemical biology, 2012)
“Also recorded” adds a separate entry of the source.

Columns and labels:
r(CGG)12-DGCR8Δ complex = test: TR-FRET protein displacement assay; assay type: biochemical
[1] = target: RNA containing one 5’CGG/3’GGC motif (1x1 nucleotide GG internal loop); test: RNA-binding assay via Hoechst 33258 dye displacement; conditions: competition with Hoechst 33258 (1 µM), RNA 1 µM
How it was run: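 RNA was annealed at 60 °C for 5 min in phosphate buffer (8 mM Na₂HPO₄ pH 7.0, 185 mM NaCl, 0.1 mM EDTA, BSA), then slow-cooled. Titrating RNA into 1000 nM Hoechst 33258 (ex 360/40, em 460/40 nm) gave the dye Kd. Test compound was then titrated into 1 µM RNA plus 1 µM Hoechst. Loss of fluorescence was fit to a competitive binding equation to obtain Kd.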

r(CGG)12 = test: Competition dialysis, r; assay type: binding; conditions: 2 µM RNA, 0.7 µM ligand
How it was run: (§1)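 2 µM RNA or DGCR8Δ protein was placed in dialysis units (MWCO 2,000) immersed in 0.7 µM ligand. Two buffer-only units were tracked by absorbance to confirm equilibration. SDS was then added to 1% final, and absorbance gave total ligand inside the units and free ligand in the dialysate. Bound ligand was calculated as total minus free.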

DGCR8Δ = test: Competition dialysis, DGCR8Δ; assay type: binding; conditions: 2 µM protein, 0.7 µM ligand
How it was run: as §1

fully paired RNAs = test: Competition dialysis, fully paired RNAs; assay type: binding; conditions: 2 µM RNA, 0.7 µM ligand
How it was run: as §1

[2] = test system: SMN2 exon 7 alternative splicing in COS7 cells; test: SMN2 pre-mRNA splicing by RT-PCR in FXTAS cell model; assay type: cell-based
How it was run: (§2)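 COS7 cells were grown in DMEM with 10% FBS and GlutaMax. At 90–95% confluency they were transfected with equal amounts of a plasmid carrying 60 CGG repeats and an SMN2 or Bcl-x mini-gene. About 5 h later, medium containing test compound replaced the transfection mix. After 16–24 h, total RNA was extracted with on-column DNase digestion. Roughly 300 ng was reverse transcribed and 150 ng went to PCR for 25–30 cycles. Isoforms were gel-separated, imaged and quantified.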

[3] = test system: Bcl-x exon 2 alternative splicing in COS7 cells; test: Bcl-x pre-mRNA splicing by RT-PCR in FXTAS cell model; assay type: cell-based
How it was run: as §2

[4] = test system: PLEKHH2 alternative splicing in COS7 cells; test: PLEKHH2 mini-gene splicing control; assay type: cell-based; conditions: 500 µM; splicing not regulated by Sam68
How it was run: (§3)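 COS7 cells were co-transfected with the 60 CGG-repeat mini-gene and a PLEKHH2 or cTNT mini-gene, whose splicing is not under Sam68 control. Compound treatment and RT-PCR followed the same procedure: medium with test compound for 16–24 h, total RNA extraction, reverse transcription, 25–30 PCR cycles, then gel separation and quantification of the splice isoforms.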

[5] = test system: cardiac troponin T (cTNT) alternative splicing in COS7 cells; test: cTNT mini-gene splicing control; assay type: cell-based; conditions: 500 µM; splicing not regulated by Sam68
How it was run: as §3

[6] = test system: r(CGG)^exp nuclear foci in COS7 cells; test: FISH assay of r; assay type: cell-based; conditions: COS7 cells expressing r(CGG)60 and GFP
How it was run: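 COS7 cells on coverslips were co-transfected with r(CGG)60 and GFP plasmids, then treated with test compound. Cells were fixed in 4% paraformaldehyde for 15 min and permeabilized with 0.5% Triton X-100. They were prehybridized for 30 min in 2X SSC/40% formamide, then hybridized for 2 h with a (CCG)8-Cy3 DNA probe. After DAPI counterstaining, cells were imaged by confocal or fluorescence microscopy; only GFP-positive cells were scored for nuclear foci.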

[7] = COS7 cells expressing r(CGG)60, 100 µM
[8] = COS7 cells expressing r(CGG)60, 500 µM
[9] = cells that do not express r(CGG)60

Cc1c2cc[n+](CCN3CCCCC3)cc2c(C)c2c1[nH]c1ccc(O)cc12 [1a, 9-hydroxy-5,11-dimethyl-2-(2-(piperidin-1-yl)ethyl)-6H-pyrido[4,3-b]carbazol-2-ium]
Percentage displacement at 25 µM (r(CGG)12-DGCR8Δ complex; 25 µM compound, protein displaced from r(CGG)12): 85 ± 1% | IC50 (r(CGG)12-DGCR8Δ complex; read-out: IC50 for disruption of the r(CGG)12-DGCR8Δ complex, TR-FRET assay): 13 ± 0.4 µM | Kd [1]: 0.076 ± 0.004 µM | Binding to r(CGG)12 (r(CGG)12): binds tightly | Binding to DGCR8Δ (DGCR8Δ): very little binding | Amount of ligand partitioned into fully paired RNAs relative to r(CGG)12 (fully paired RNAs): less than half | Improvement of SMN2 splicing defects ([2]; COS7 cells expressing r(CGG)60, 20 µM): improvement of SMN2 splicing defects can be observed | SMN2 pre-mRNA splicing level relative to wild type [2, 7]: approximately 70 % of wild type | SMN2 pre-mRNA splicing [2, 8]: restores pre-mRNA splicing to levels wild type | SMN2 pre-mRNA splicing defects ([2]; COS7 cells, CGG 60X mini-gene, Figure 4A): improves SMN2 pre-mRNA splicing defects | Effect on SMN2 splicing [2, 9]: No statistically significant effect | Improvement of Bcl-x splicing dysregulation [3, 7]: Statistically significant improvement | Bcl-x splicing [3, 8]: restoration of wild type splicing patterns | Bcl-x pre-mRNA splicing defects ([3]; COS7 cells, CGG 60X mini-gene, Figure 4B): improves Bcl-x pre-mRNA splicing defects | Effect on Bcl-x splicing [3, 9]: No statistically significant effect | Effect on PLEKHH2 alternative splicing [4]: did not affect | Effect on cTNT alternative splicing [5]: did not affect | Size and number of r(CGG)exp nuclear foci [6]: reduces the size and the number of foci; also recorded: decreases r(CGG)^exp-protein aggregates
